These results are taken from ChEMBL document CHEMBL1759839, “Synthesis, biopharmaceutical characterization, antimicrobial and antioxidant activities of 1-(4'-O-β-D-glucopyranosyloxy-2'-hydroxyphenyl)-3-aryl-propane-1,3-diones” (2011).

The term MIC denotes the least concentration at which growth counts as inhibited.

Assay type in all cases: functional
The test system of one assay is Candida albicans. Put plainly: Antifungal activity against Candida albicans ATCC 10231 after 48 hrs. Particulars: ATCC 10231, 48 h. Put shortly: (§1)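 Yeasts grown on Sabouraud dextrose agar, then in Sabouraud liquid medium at 36 °C overnight. Inoculum diluted in MOPS-buffered RPMI-1640 with L-glutamine, pH 7, to 2.5 × 10³ cfu/mL final. Twofold dilutions were made from a 20 mg/mL DMSO stock, with fluconazole as reference and DMSO at most 12.5% final. Incubated at 36 °C, humid, and read visually at 48 h. MIC was the lowest concentration giving no visible turbidity.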

A further assay deals with Nakaseomyces glabratus. Put plainly: Antifungal activity against Candida glabrata ATCC 36583 after 48 hrs. Particulars: ATCC 36583, 48 h. Put shortly:
as §1

The subject of another assay is Staphylococcus aureus. The experiment in a line: Antibacterial activity against Staphylococcus aureus ATCC 25923 after 24 hrs. Particulars: ATCC 25923, 24 h. Put shortly: (§2)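 Twofold broth dilution MIC in Mueller-Hinton broth, pH 6.9, inoculum (1-2) × 10³ cells/mL. Compounds and ampicillin trihydrate were dissolved in DMSO at 20 mg/mL stock and serially diluted from 20 down to 0.005. […] Plates incubated at 36 °C with a humid chamber and read visually after 24 h. MIC was the lowest concentration with no visible turbidity.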

Assay [1] concerns Escherichia coli. Put plainly: Antibacterial activity against Escherichia coli ATCC […] after 24 hrs. The method, boiled down:
as §2

The test system of assay [2] is Radical scavenging activity. The experiment in a line: Antioxidant activity assessed as DPPH free radical scavenging activity after 20 mins by spectrophotometric analysis. Further details: concentration or dose not given beside the values. Put shortly:
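Reduction of methanolic DPPH radical, with absorbance recorded at 516 nm and run in triplicate. Percent scavenging was calculated from the initial and final absorbance of each solution.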
For orientation: DPPH is a stable violet radical that fades when it is reduced.

In another assay the test system is Bacillus subtilis. The experiment in a line: Antibacterial activity against Bacillus subtilis ATCC 6633 after 24 hrs. Particulars: ATCC 6633, 24 h. The method, boiled down: as §2
In another assay the test system is Pseudomonas aeruginosa. Put plainly: Antibacterial activity against Pseudomonas aeruginosa ATCC 27853 after 24 hrs. As to conditions: ATCC 27853, 24 h. The method, boiled down:
as §2

Assay [3] relates to Escherichia coli. Put plainly: Antibacterial activity against Escherichia coli ATCC […]. Put shortly: as §2

Converted amounts (≈) assume the structure as drawn.

For `OC(Cn1cncn1)(Cn1cncn1)c1ccc(F)cc1F` [FLUCONAZOLE], the MIC with Candida albicans and against Nakaseomyces glabratus was 10 µg/mL (≈ 32.7 µM) each time.

In the case of `O=C(CC(=O)c1ccc(O[C@@H]2O[C@H](CO)[C@@H](O)[C@H](O)[C@H]2O)cc1O)c1cccc(Cl)c1`, the MIC worked out at 150 µg/mL (≈ 331 µM) in the assay with Staphylococcus aureus; 10000 µg/mL (≈ 22100 µM) with Candida albicans; 20 µg/mL (≈ 44.2 µM) against Escherichia coli [1]; 625 µg/mL (≈ 1380 µM) against Bacillus subtilis; 1250 µg/mL (≈ 2760 µM) against Pseudomonas aeruginosa; 10000 µg/mL (≈ 22100 µM) in the assay with Nakaseomyces glabratus. Moreover, in assay [2], the Activity was found to be 83.5%.

With `Cc1cccc(C(=O)CC(=O)c2ccc(O[C@@H]3O[C@H](CO)[C@@H](O)[C@H](O)[C@H]3O)cc2O)c1`, the MIC against Staphylococcus aureus came out at 20 µg/mL (≈ 46.3 µM); against Candida albicans, 2500 µg/mL (≈ 5780 µM); with Escherichia coli [1], 5000 µg/mL (≈ 11600 µM); in the assay with Bacillus subtilis it was 2500 µg/mL (≈ 5780 µM); against Pseudomonas aeruginosa it was 10000 µg/mL (≈ 23100 µM); with Nakaseomyces glabratus, 10000 µg/mL (≈ 23100 µM). Also, the Activity in assay [2] came out at 79.5%.

Consider `O=C(CC(=O)c1ccc(O[C@@H]2O[C@H](CO)[C@@H](O)[C@H](O)[C@H]2O)cc1O)c1ccc(Cl)cc1`, for which the minimum inhibitory concentration (MIC) stood at 150 µg/mL (≈ 331 µM) against Staphylococcus aureus; 150 µg/mL (≈ 331 µM) in the assay on Candida albicans; 70 µg/mL (≈ 155 µM) in the assay on Escherichia coli [1]; 300 µg/mL (≈ 662 µM) against Bacillus subtilis; 20 µg/mL (≈ 44.2 µM) in the assay with Pseudomonas aeruginosa; 5000 µg/mL (≈ 11000 µM) in the assay on Nakaseomyces glabratus. Besides, the Activity in assay [2] was 84.3%.

As for `O=C(CC(=O)c1ccc(O[C@@H]2O[C@H](CO)[C@@H](O)[C@H](O)[C@H]2O)cc1O)c1ccccc1`, the MIC against Staphylococcus aureus turned out to be 300 µg/mL (≈ 717 µM); in the assay on Candida albicans it was 2500 µg/mL (≈ 5980 µM); with Escherichia coli [1], 1250 µg/mL (≈ 2990 µM); with Bacillus subtilis it was 150 µg/mL (≈ 359 µM); against Pseudomonas aeruginosa, 150 µg/mL (≈ 359 µM); against Nakaseomyces glabratus, 2500 µg/mL (≈ 5980 µM). The Activity in assay [2] stood at 81.2%.

On to `Cc1ccc(C(=O)CC(=O)c2ccc(O[C@@H]3O[C@H](CO)[C@@H](O)[C@H](O)[C@H]3O)cc2O)cc1`, for which the MIC in the assay on Staphylococcus aureus was found to be 625 µg/mL (≈ 1450 µM); with Candida albicans, 5000 µg/mL (≈ 11600 µM); with Escherichia coli [1] it was 5000 µg/mL (≈ 11600 µM); in the assay on Bacillus subtilis it was 2500 µg/mL (≈ 5780 µM); in the assay on Pseudomonas aeruginosa, 5000 µg/mL (≈ 11600 µM); in the assay with Nakaseomyces glabratus, 5000 µg/mL (≈ 11600 µM). For the same compound, the Activity in assay [2] is 82%.

In the case of `CC1(C)S[C@@H]2[C@H](NC(=O)[C@H](N)c3ccccc3)C(=O)N2[C@H]1C(=O)O` [AMPICILLIN], the minimal inhibitory concentration (MIC) was determined as 19 µg/mL (≈ 54.4 µM) against Staphylococcus aureus, 10 µg/mL (≈ 28.6 µM) against Escherichia coli [1], 5 µg/mL (≈ 14.3 µM) with Bacillus subtilis and 5 µg/mL (≈ 14.3 µM) with Pseudomonas aeruginosa.

On to `O=C1O[C@H]([C@@H](O)CO)C(O)=C1O`, for which the Activity in assay [2] was determined as 98%.

For the compound `COc1ccc(C(=O)CC(=O)c2ccc(O[C@@H]3O[C@H](CO)[C@@H](O)[C@H](O)[C@H]3O)cc2O)cc1`, the MIC with Staphylococcus aureus was found to be 2500 µg/mL (≈ 5580 µM); against Candida albicans, 1250 µg/mL (≈ 2790 µM); in the assay on Escherichia coli [1] it was 5000 µg/mL (≈ 11200 µM); with Bacillus subtilis, 2500 µg/mL (≈ 5580 µM); in the assay on Pseudomonas aeruginosa, 30 µg/mL (≈ 66.9 µM); against Escherichia coli [3], 5000 µg/mL (≈ 11200 µM). The same compound returned an MIC with Nakaseomyces glabratus of 2500 µg/mL (≈ 5580 µM). Further, the Activity in assay [2] came to 73.5%.

Consider `COc1cccc(C(=O)CC(=O)c2ccc(O[C@@H]3O[C@H](CO)[C@@H](O)[C@H](O)[C@H]3O)cc2O)c1`, for which the MIC against Staphylococcus aureus was determined as 625 µg/mL (≈ 1390 µM); in the assay with Candida albicans it was 10000 µg/mL (≈ 22300 µM); against Escherichia coli [1], 2500 µg/mL (≈ 5580 µM); in the assay with Bacillus subtilis, 150 µg/mL (≈ 335 µM); against Pseudomonas aeruginosa it was 5000 µg/mL (≈ 11200 µM); in the assay with Nakaseomyces glabratus, 5000 µg/mL (≈ 11200 µM). In assay [2], the Activity is 77.3%.

With `O=C(CC(=O)c1ccccc1Cl)c1ccc(O[C@@H]2O[C@H](CO)[C@@H](O)[C@H](O)[C@H]2O)cc1O`, the MIC was 150 µg/mL (≈ 331 µM) against Staphylococcus aureus; 5000 µg/mL (≈ 11000 µM) against Candida albicans; 20 µg/mL (≈ 44.2 µM) with Escherichia coli [1]; 1250 µg/mL (≈ 2760 µM) against Bacillus subtilis; 20 µg/mL (≈ 44.2 µM) in the assay with Pseudomonas aeruginosa; 5000 µg/mL (≈ 11000 µM) in the assay with Nakaseomyces glabratus. The Activity in assay [2] came out at 89.1%.
